From ChEMBL document CHEMBL4689842, “EUbOPEN Chemogenomics Library wave 1” (2021)
Several values for one entry are separate records, joined by “and”; a condition that tells them apart may be missing. Identical values can stand only once.

Tested on: U2OS
Test: Multiplex assay against U2OS
Type: toxicity, cell-based
Conditions: human
Summary of the method: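 With compound added, live cells were imaged on a CQ1 microscope at 37°C and 5% CO2; staining with Hoechst33342, BioTracker Green Microtubule Cytoskeleton Dye, MitoTracker Red and Annexin V Alexa Fluor 680 had been done at seeding. The CellPathfinder machine-learning gating scheme split cells into Hoechst high-intensity objects or normal cells, normal cells into healthy, pyknosed or fragmented nuclei, and pyknosed cells into mitotic or apoptotic. The tubulin, mitochondrial-mass and membrane-permeability phenotypes are per cents of healthy-nucleus cells.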

[1] = 12 h, 1 µM, compound concentration 1 uM, replicate 1
[2] = 12 h, 1 µM, compound concentration 1 uM, replicate 2
[3] = 12 h, 10 µM, compound concentration 10 uM, replicate 1
[4] = 12 h, 10 µM, compound concentration 10 uM, replicate 2
[5] = 24 h, 1 µM, compound concentration 1 uM, replicate 1
[6] = 24 h, 1 µM, compound concentration 1 uM, replicate 2
[7] = 24 h, 10 µM, compound concentration 10 uM, replicate 1
[8] = 24 h, 10 µM, compound concentration 10 uM, replicate 2
[9] = 48 h, 1 µM, compound concentration 1 uM, replicate 1
[10] = 48 h, 1 µM, compound concentration 1 uM, replicate 2
[11] = 48 h, 10 µM, compound concentration 10 uM, replicate 1
[12] = 48 h, 10 µM, compound concentration 10 uM, replicate 2

With Cc1ccc2c(c1)c1c(n2CCc2ccc(C)nc2)CCN(C)C1 [LATREPIRDINE] the “Population Apoptotic (%)” value [1] was 53%, the “Population Fragmented Nuclei (%)” value [1] was 8% and the “Population Healthy Nuclei (%)” value [1] was 81%. The “Population Hoechst High Intensity Objects (%)” value [1] was 7%, the “Population Membrane Permeable-Phenotype (%)” value [1] was 6% and the “Population Mitochondria Different-Phenotype (%)” value [1] was 46%. For the same compound, the “Population Mitotic Cells (%)” value [1] was 46%, the “Population Normal (%)” value [1] was 92% and the “Population Pyknosed Nuclei (%)” value [1] was 9%. For the same compound, the “Population Tubulin-Different-Phenotype (%)” value [1] was 42%, the “Total Cell Count” value [1] was 147 and the “Population Apoptotic (%)” value [2] was 100%. For the same compound, the “Population Fragmented Nuclei (%)” value [2] was 27%, the “Population Healthy Nuclei (%)” value [2] was 67% and the “Population Hoechst High Intensity Objects (%)” value [2] was 16%. The “Population Membrane Permeable-Phenotype (%)” value [2] was 5%, the “Population Mitochondria Different-Phenotype (%)” value [2] was 27% and the “Population Mitotic Cells (%)” value [2] was 0%. The “Population Normal (%)” value [2] was 83%, the “Population Pyknosed Nuclei (%)” value [2] was 4% and the “Population Tubulin-Different-Phenotype (%)” value [2] was 27%. For the same compound, the “Total Cell Count” value [2] was 61, the “Population Apoptotic (%)” value [3] was 47% and the “Population Fragmented Nuclei (%)” value [3] was 11%. For the same compound, the “Population Healthy Nuclei (%)” value [3] was 64%, the “Population Hoechst High Intensity Objects (%)” value [3] was 7% and the “Population Membrane Permeable-Phenotype (%)” value [3] was 21%. For the same compound, the “Population Mitochondria Different-Phenotype (%)” value [3] was 97%, the “Population Mitotic Cells (%)” value [3] was 52% and the “Population Normal (%)” value [3] was 92%. The “Population Pyknosed Nuclei (%)” value [3] was 24%, the “Total Cell Count” value [3] was 142 and the “Population Apoptotic (%)” value [4] was 88%. For the same compound, the “Population Fragmented Nuclei (%)” value [4] was 7%, the “Population Healthy Nuclei (%)” value [4] was 65% and the “Population Hoechst High Intensity Objects (%)” value [4] was 8%. For the same compound, the “Population Membrane Permeable-Phenotype (%)” value [4] was 42%, the “Population Mitochondria Different-Phenotype (%)” value [4] was 100% and the “Population Mitotic Cells (%)” value [4] was 11%. The “Population Normal (%)” value [4] was 91%, the “Population Pyknosed Nuclei (%)” value [4] was 26% and the “Population Tubulin-Different-Phenotype (%)” value [4] was 100%. The “Total Cell Count” value [4] was 103, the “Population Apoptotic (%)” value [5] was 47% and the “Population Fragmented Nuclei (%)” value [5] was 6%. The “Population Healthy Nuclei (%)” value [5] was 83%, the “Population Hoechst High Intensity Objects (%)” value [5] was 3% and the “Population Membrane Permeable-Phenotype (%)” value [5] was 4%. The “Population Mitochondria Different-Phenotype (%)” value [5] was 38%, the “Population Mitotic Cells (%)” value [5] was 52% and the “Population Normal (%)” value [5] was 96%. For the same compound, the “Population Pyknosed Nuclei (%)” value [5] was 10%, the “Population Tubulin-Different-Phenotype (%)” value [5] was 30% and the “Total Cell Count” value [5] was 166. The “Population Apoptotic (%)” value [6] was 55%, the “Population Fragmented Nuclei (%)” value [6] was 23% and the “Population Healthy Nuclei (%)” value [6] was 67%. For the same compound, the “Population Hoechst High Intensity Objects (%)” value [6] was 13%, the “Population Membrane Permeable-Phenotype (%)” value [6] was 10% and the “Population Mitochondria Different-Phenotype (%)” value [6] was 27%. The “Population Mitotic Cells (%)” value [6] was 44%, the “Population Normal (%)” value [6] was 86% and the “Population Pyknosed Nuclei (%)” value [6] was 8%. The “Population Tubulin-Different-Phenotype (%)” value [6] was 14%, the “Total Cell Count” value [6] was 74 and the “Population Apoptotic (%)” value [7] was 71%. For the same compound, the “Population Fragmented Nuclei (%)” value [7] was 12%, the “Population Healthy Nuclei (%)” value [7] was 54% and the “Population Hoechst High Intensity Objects (%)” value [7] was 8%. The “Population Membrane Permeable-Phenotype (%)” value [7] was 24%, the “Population Mitochondria Different-Phenotype (%)” value [7] was 97% and the “Population Mitotic Cells (%)” value [7] was 28%. The “Population Normal (%)” value [7] was 91%, the “Population Pyknosed Nuclei (%)” value [7] was 33% and the “Population Tubulin-Different-Phenotype (%)” value [7] was 100%. For the same compound, the “Total Cell Count” value [7] was 172, the “Population Apoptotic (%)” value [8] was 76% and the “Population Fragmented Nuclei (%)” value [8] was 4%. For the same compound, the “Population Healthy Nuclei (%)” value [8] was 56%, the “Population Hoechst High Intensity Objects (%)” value [8] was 4% and the “Population Membrane Permeable-Phenotype (%)” value [8] was 56%. For the same compound, the “Population Mitochondria Different-Phenotype (%)” value [8] was 100%, the “Population Mitotic Cells (%)” value [8] was 24% and the “Population Normal (%)” value [8] was 95%. For the same compound, the “Population Pyknosed Nuclei (%)” value [8] was 38%, the “Total Cell Count” value [8] was 119 and the “Population Apoptotic (%)” value [9] was 40%. The “Population Fragmented Nuclei (%)” value [9] was 4%, the “Population Healthy Nuclei (%)” value [9] was 81% and the “Population Hoechst High Intensity Objects (%)” value [9] was 2%. The “Population Membrane Permeable-Phenotype (%)” value [9] was 6%, the “Population Mitochondria Different-Phenotype (%)” value [9] was 11% and the “Population Mitotic Cells (%)” value [9] was 59%. For the same compound, the “Population Normal (%)” value [9] was 97%, the “Population Pyknosed Nuclei (%)” value [9] was 13% and the “Population Tubulin-Different-Phenotype (%)” value [9] was 22%. For the same compound, the “Total Cell Count” value [9] was 150, the “Population Apoptotic (%)” value [10] was 60% and the “Population Fragmented Nuclei (%)” value [10] was 17%. The “Population Healthy Nuclei (%)” value [10] was 75%, the “Population Hoechst High Intensity Objects (%)” value [10] was 10% and the “Population Membrane Permeable-Phenotype (%)” value [10] was 16%. The “Population Mitochondria Different-Phenotype (%)” value [10] was 8%, the “Population Mitotic Cells (%)” value [10] was 40% and the “Population Normal (%)” value [10] was 89%. The “Population Pyknosed Nuclei (%)” value [10] was 7%, the “Population Tubulin-Different-Phenotype (%)” value [10] was 10% and the “Total Cell Count” value [10] was 68. For the same compound, the “Population Apoptotic (%)” value [11] was 64%, the “Population Fragmented Nuclei (%)” value [11] was 14% and the “Population Healthy Nuclei (%)” value [11] was 43%. The “Population Hoechst High Intensity Objects (%)” value [11] was 6%, the “Population Membrane Permeable-Phenotype (%)” value [11] was 28% and the “Population Mitochondria Different-Phenotype (%)” value [11] was 90%. For the same compound, the “Population Mitotic Cells (%)” value [11] was 35%, the “Population Normal (%)” value [11] was 93% and the “Population Pyknosed Nuclei (%)” value [11] was 41%. For the same compound, the “Population Tubulin-Different-Phenotype (%)” value [11] was 95%, the “Total Cell Count” value [11] was 240 and the “Population Apoptotic (%)” value [12] was 62%. The “Population Fragmented Nuclei (%)” value [12] was 13%, the “Population Healthy Nuclei (%)” value [12] was 44% and the “Population Hoechst High Intensity Objects (%)” value [12] was 5%. For the same compound, the “Population Membrane Permeable-Phenotype (%)” value [12] was 52%, the “Population Mitochondria Different-Phenotype (%)” value [12] was 94% and the “Population Mitotic Cells (%)” value [12] was 37%. The “Population Normal (%)” value [12] was 95%, the “Population Pyknosed Nuclei (%)” value [12] was 42% and the “Population Tubulin-Different-Phenotype (%)” value [12] was 97%. The “Total Cell Count” value [12] was 156.

Cc1cc(NC(=O)c2cccc(S(F)(F)(F)(F)F)c2)cc(-n2ccn3nc(-c4cccnc4)cc23)c1 [BAY-309] was tested, and the “Population Apoptotic (%)” value [3] was 25% and 23%, the “Population Fragmented Nuclei (%)” value [3] was 4% and the “Population Healthy Nuclei (%)” value [3] was 87% and 78%. The “Population Hoechst High Intensity Objects (%)” value [3] was 0% and 3%, the “Population Membrane Permeable-Phenotype (%)” value [3] was 46% and 55% and the “Population Mitochondria Different-Phenotype (%)” value [3] was 30% and 60%. The “Population Mitotic Cells (%)” value [3] was 75% and 76%, the “Population Normal (%)” value [3] was 99% and 96% and the “Population Pyknosed Nuclei (%)” value [3] was 7% and 16%. For the same compound, the “Population Tubulin-Different-Phenotype (%)” value [3] was 67%, the “Total Cell Count” value [3] was 108 and 233 and the “Population Apoptotic (%)” value [4] was 37% and 56%. For the same compound, the “Population Fragmented Nuclei (%)” value [4] was 8% and 9%, the “Population Healthy Nuclei (%)” value [4] was 82% and 67% and the “Population Hoechst High Intensity Objects (%)” value [4] was 9% and 5%. The “Population Membrane Permeable-Phenotype (%)” value [4] was 53% and 49%, the “Population Mitotic Cells (%)” value [4] was 62% and 43% and the “Population Normal (%)” value [4] was 90% and 94%. The “Population Pyknosed Nuclei (%)” value [4] was 9% and 22%, the “Population Tubulin-Different-Phenotype (%)” value [4] was 61% and 100% and the “Total Cell Count” value [4] was 185. The “Population Apoptotic (%)” value [7] was 50% and 61%, the “Population Fragmented Nuclei (%)” value [7] was 8% and 6% and the “Population Healthy Nuclei (%)” value [7] was 85% and 70%. For the same compound, the “Population Hoechst High Intensity Objects (%)” value [7] was 5% and 3%, the “Population Membrane Permeable-Phenotype (%)” value [7] was 42% and 56% and the “Population Mitotic Cells (%)” value [7] was 50% and 38%. The “Population Normal (%)” value [7] was 95% and 96%, the “Population Tubulin-Different-Phenotype (%)” value [7] was 53% and the “Total Cell Count” value [7] was 140 and 230. For the same compound, the “Population Apoptotic (%)” value [8] was 95% and 37%, the “Population Fragmented Nuclei (%)” value [8] was 15% and 7% and the “Population Healthy Nuclei (%)” value [8] was 60% and 84%. The “Population Hoechst High Intensity Objects (%)” value [8] was 9% and 6%, the “Population Membrane Permeable-Phenotype (%)” value [8] was 74% and 40% and the “Population Mitochondria Different-Phenotype (%)” value [8] was 83% and 30%. For the same compound, the “Population Normal (%)” value [8] was 90% and 93%, the “Population Tubulin-Different-Phenotype (%)” value [8] was 100% and 40% and the “Total Cell Count” value [8] was 108 and 215.
